Test results as given in ChEMBL document CHEMBL3227926, “2-Mercaptoacetamidines as gastric antisecretory agents” (J Med Chem, 1979).

What was measured:
[1] = Dissociation constant, apparent pKa of the compound in 20% EtOH/H2O; assay type: physicochemical; conditions: read-out: Apparent_pKa
Outline: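 Potentiometric titration in 20% EtOH–H2O with a glass-calomel electrode. Sample was titrated directly with 0.5 N NaOH, or dissolved with excess NaOH and back-titrated with 0.5 N HCl. pKa was read as the pH at the half-neutralization point of the curve.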

[2] = system: Canis familiaris; assay: Toxicity in beagle dog assessed as tachycardia administered directly into stomach via gastric cannula; assay type: organism-based, Canis lupus familiaris; conditions: in vivo, other
[3] = system: Canis familiaris; assay: Toxicity in beagle dog assessed as emesis administered directly into stomach via gastric cannula; assay type: organism-based, Canis lupus familiaris; conditions: in vivo, other
[4] = system: Canis familiaris; assay: Toxicity in beagle dog assessed as gastric bleeding administered directly into stomach via gastric cannula; assay type: organism-based, Canis lupus familiaris; conditions: in vivo, other
[5] = system: Canis familiaris; assay: Inhibition of gastrin tetrapeptide-induced gastric secretion in beagle dog at 16 mg/kg administered directly into stomach via gastric cannula measured after 2 hrs of stimulation; assay type: functional; conditions: Canis lupus familiaris
Outline: (§1)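 Conscious female beagles (5-9 kg) with chronic gastric fistula. Dose in 50 mL 1% methylcellulose was put into the stomach via the cannula 1 h before gastrin tetrapeptide 64 µg/kg sc (from 640 µg/mL in 30% Me2SO); controls got vehicle. Juice was collected for 2 h. Volume was measured, titratable acid obtained by titration to pH 7 with 0.01 N NaOH, and total acid taken as volume × concentration.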

[6] = system: Canis familiaris; assay: Inhibition of gastrin tetrapeptide-induced gastric secretion in beagle dog assessed as volume at 16 mg/kg administered directly into stomach via gastric cannula measured after 2 hrs of stimulation; assay type: functional; conditions: Canis lupus familiaris; outline: as §1
[7] = system: Canis familiaris; assay: Inhibition of gastrin tetrapeptide-induced gastric secretion in beagle dog assessed as volume at 32 mg/kg administered directly into stomach via gastric cannula measured after 2 hrs of stimulation; assay type: functional; conditions: Canis lupus familiaris; outline: as §1
[8] = system: Canis familiaris; assay: Inhibition of gastrin tetrapeptide-induced gastric secretion in beagle dog assessed as total acid output at 16 mg/kg administered directly into stomach via gastric cannula measured after 2 hrs of stimulation; assay type: functional; conditions: Canis lupus familiaris; outline: as §1
[9] = system: Canis familiaris; assay: Inhibition of gastrin tetrapeptide-induced gastric secretion in beagle dog assessed as total acid output at 32 mg/kg administered directly into stomach via gastric cannula measured after 2 hrs of stimulation; assay type: functional; conditions: Canis lupus familiaris; outline: as §1
[10] = system: Canis familiaris; assay: Inhibition of gastrin tetrapeptide-induced gastric secretion in beagle dog assessed as titratable acid at 16 mg/kg administered directly into stomach via gastric cannula measured after 2 hrs of stimulation; assay type: functional; conditions: Canis lupus familiaris; outline: as §1
[11] = system: Canis familiaris; assay: Inhibition of gastrin tetrapeptide-induced gastric secretion in beagle dog assessed as titratable acid at 32 mg/kg administered directly into stomach via gastric cannula measured after 2 hrs of stimulation; assay type: functional; conditions: Canis lupus familiaris; outline: as §1

| pKa [1] | SMILES | Activity [2] | Activity [3] | Activity [4] | inhibition in vivo at 16 mg/kg [5] [%] | inhibition in vivo at 16 mg/kg [6] [%] | inhibition in vivo at 32 mg/kg [7] [%] | inhibition in vivo at 16 mg/kg [8] [%] | inhibition in vivo at 32 mg/kg [9] [%] | inhibition in vivo at 16 mg/kg [10] [%] | inhibition in vivo at 32 mg/kg [11] [%] |
| --- | --- | --- | --- | --- | --- | --- | --- | --- | --- | --- | --- |
| 11 | N=C(CSCc1ccccc1)NC[C@@H]1C[C@H]2CC[C@H]1C2 (relative stereo; 51) | Toxic | Toxic | Toxic | 19 | – | – | – | – | – | – |
| – | CNC(=S)NCCSCc1[nH]cnc1C [METIAMIDE] | – | – | – | – | 65 | 83 | 64 | 90 | 91 | 70 |
